Results on 30 compounds are retold here after ChEMBL document CHEMBL1140299, “1-Benzhydryl-3-phenylurea and 1-benzhydryl-3-phenylthiourea derivatives: new templates among the CB1 cannabinoid receptor inverse agonists” (J Med Chem, 2005).

Assay [1] deals with T1, Cannabinoid receptor 1 (Homo sapiens, UniProt P21554). Kind of assay: biochemical. It counts as cell-based, CHO.
The target in assay [2] is Cannabinoid receptor 2 (Homo sapiens) (UniProt P34972). Kind of assay: Displacement of [3H]CP-55940 from human CB2 receptor expressed in CHO cells at 10 uM. It counts as cell-based. In a few lines: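 Competition binding on membranes of cells expressing hCB2 (40 µg per tube) with [3H]-CP-55940 (1 nM) at 30 °C for 1 h. Buffer: 50 mM Tris-HCl, 3 mM MgCl2, 1 mM EDTA, 0.5% BSA, pH 7.4. DMSO stocks diluted 100× into buffer. Nonspecific binding defined with 10 µM HU-210. Bound label collected by filtration on PEI-pretreated GF/B filters and counted by scintillation. Run at least in triplicate.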
Sequence of Cannabinoid receptor 2 (Homo sapiens) (P34972 whole entry): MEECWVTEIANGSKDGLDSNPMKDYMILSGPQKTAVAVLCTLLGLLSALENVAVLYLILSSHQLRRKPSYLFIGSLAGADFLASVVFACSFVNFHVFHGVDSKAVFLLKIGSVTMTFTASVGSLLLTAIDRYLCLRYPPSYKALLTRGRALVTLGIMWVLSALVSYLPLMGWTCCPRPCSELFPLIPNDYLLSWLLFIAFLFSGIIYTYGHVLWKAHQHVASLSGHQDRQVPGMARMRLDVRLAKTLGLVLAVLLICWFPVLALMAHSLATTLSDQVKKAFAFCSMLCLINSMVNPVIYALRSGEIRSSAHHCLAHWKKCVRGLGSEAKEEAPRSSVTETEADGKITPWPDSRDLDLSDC
In general terms: Loss of bound radioactivity is the signal in a displacement assay; it reports binding, not function.

For assay [3], the target named is T1, Cannabinoid receptor 1. Kind of assay: Activity at human CB1 receptor by [35S]GTP-gamma-S binding stimulation assay. The class given is functional. (Binding of GTPγS marks nucleotide exchange on a G protein.)
For assay [4], the target named is T1, Cannabinoid receptor 1. The settings on record: at 10 µM.

Where only a bound is given, the exact number is not on record here.

T1 sequence (P21554 whole entry): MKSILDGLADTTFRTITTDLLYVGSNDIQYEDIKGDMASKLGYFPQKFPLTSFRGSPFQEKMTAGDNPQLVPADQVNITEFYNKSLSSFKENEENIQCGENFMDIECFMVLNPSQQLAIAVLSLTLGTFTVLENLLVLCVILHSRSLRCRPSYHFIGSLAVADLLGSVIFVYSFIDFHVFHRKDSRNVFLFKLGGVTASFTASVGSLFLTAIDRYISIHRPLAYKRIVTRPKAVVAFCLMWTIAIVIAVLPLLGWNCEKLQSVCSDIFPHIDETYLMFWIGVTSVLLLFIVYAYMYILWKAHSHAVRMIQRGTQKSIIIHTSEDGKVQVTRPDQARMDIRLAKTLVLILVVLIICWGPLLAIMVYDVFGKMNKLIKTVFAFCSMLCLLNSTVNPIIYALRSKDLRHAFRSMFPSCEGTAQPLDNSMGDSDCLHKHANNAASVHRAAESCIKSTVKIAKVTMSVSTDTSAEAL

A word on the Ki: it is a dissociation constant, usually derived from enzyme kinetics or from competition with a known ligand. A low value points to a stronger hold on the target. In the case of `O=C1N(c2ccccc2)C(=S)NC1(c1ccc(Br)cc1)c1ccc(Br)cc1`, the Ki at Cannabinoid receptor 1 [1] is 3450 nM (antagonist). In assay [2], this compound came in with an Activity of less than 20%. As to `O=C1NC(c2ccc(F)cc2)(c2ccc(F)cc2)C(=O)N1c1ccccc1`, the Activity in assay [2] is less than 20%. The EC50 is the concentration giving half of the maximal effect. What is called Emax is the size of the effect at its maximum, as opposed to the concentration needed. Take `S=C(Nc1ccc(Cl)cc1)NC(c1ccc(Br)cc1)c1ccc(Br)cc1`: the Ki at Cannabinoid receptor 1 [1] is 1500 nM (antagonist). In assay [2], this compound showed an Activity of 29%. Moreover, the EC50 at Cannabinoid receptor 1 [3] was 1250 nM (inverse agonist). For the same compound, the Emax on Cannabinoid receptor 1 [4] (filed as inverse agonist) is -61%. `O=C(Nc1ccc(I)cc1)NC(c1ccccc1)c1ccccc1` gave an Activity in assay [2] of less than 10%. On the same count and under the same terms, under `O=C(Nc1ccccc1F)NC(c1ccccc1)c1ccccc1` stands less than 10%. Regarding `O=C(Nc1ccc(Br)cc1)NC(c1ccc(Br)cc1)c1ccc(Br)cc1`, at Cannabinoid receptor 1 [1], the Ki is recorded as 500 nM (antagonist). The same compound yielded an Activity in assay [2] of 22%. Further, the EC50 at Cannabinoid receptor 1 [3] is 500 nM (inverse agonist). Further, the Emax on Cannabinoid receptor 1 [4] (filed as inverse agonist) was -61%. Compound `CCCCCCc1ccc(NC(=O)NC(c2ccc(Br)cc2)c2ccc(Br)cc2)cc1` registered an Activity in assay [2] of less than 20%. On the same count and under the same terms, under `O=C(Nc1ccc(I)cc1)NC(c1ccc(Br)cc1)c1ccc(Br)cc1` stands 34%; under `O=C(Nc1ccc(CO)cc1)NC(c1ccc(Br)cc1)c1ccc(Br)cc1`, less than 20%. Take `S=C(Nc1ccccc1)NC(c1ccc(Cl)cc1)c1ccc(Cl)cc1`: the Ki on Cannabinoid receptor 1 [1] is 2900 nM (antagonist). The Activity in assay [2] worked out at 23%. `O=C1NC(c2ccccc2)(c2ccccc2)C(=O)N1c1ccc(Br)cc1` returned an Activity in assay [2] of less than 20%.

On to `O=C(Nc1ccc(Br)cc1)NC(c1ccccc1)c1ccccc1`, for which the Activity in assay [2] was less than 20%. On the same count and under the same terms, the value for `O=C(Nc1ccccc1)NC(c1ccc(F)cc1)c1ccc(F)cc1` was less than 10%.

As for `O=C(Nc1ccccc1)NC(c1ccc(Cl)cc1)c1ccc(Cl)cc1`, the Ki at Cannabinoid receptor 1 [1] is 7050 nM (antagonist). Moreover, in assay [2], the Activity amounted to 23%. Turning to `O=C(Nc1ccc(Cl)cc1)NC(c1ccc(Br)cc1)c1ccc(Br)cc1`, the Ki on Cannabinoid receptor 1 [1] is reported as 650 nM (antagonist). The same compound registered an Activity in assay [2] of 31%. For the same compound, the EC50 on Cannabinoid receptor 1 [3] was 450 nM (inverse agonist). The Emax at Cannabinoid receptor 1 [4] (filed as inverse agonist) was -72%. On to `O=C1NC(c2ccccc2)(c2ccccc2)C(=O)N1c1ccccc1`, for which, in assay [2], the Activity was less than 20%. Consider `O=C1N(c2ccc(Cl)cc2)C(=S)NC1(c1ccc(Br)cc1)c1ccc(Br)cc1`, for which the Ki on Cannabinoid receptor 1 [1] is 2750 nM (antagonist). Besides, the Activity in assay [2] is less than 20%. On to `S=C(Nc1ccc(Cl)cc1)NC(c1ccc(Cl)cc1)c1ccc(Cl)cc1`, for which, at Cannabinoid receptor 1 [1], the Ki was 1900 nM (antagonist). This compound came in with an Activity in assay [2] of 23%. Take `S=C(Nc1ccccc1)NC(c1ccc(Br)cc1)c1ccc(Br)cc1`: the Ki on Cannabinoid receptor 1 [1] was 1800 nM (antagonist). In addition, the Activity in assay [2] was found to be 29%. Compound `O=C1NC(c2ccc(Br)cc2)(c2ccc(Br)cc2)C(=O)N1c1ccccc1` registered an Activity in assay [2] of less than 20%.

Take `O=C(Nc1ccc(Br)cc1)NC(c1ccc(Cl)cc1)c1ccc(Cl)cc1`: the Ki at Cannabinoid receptor 1 [1] is 1250 nM (antagonist). Also, the Activity in assay [2] was 29%. Besides, the EC50 at Cannabinoid receptor 1 [3] was 700 nM (inverse agonist). Moreover, the Emax at Cannabinoid receptor 1 [4] (filed as inverse agonist) is -66%. For `O=C(Nc1ccc(Br)cc1)NC(c1ccc(I)cc1)c1ccc(I)cc1`, the Ki at Cannabinoid receptor 1 [1] is 750 nM (antagonist). In assay [2], this compound had an Activity of 19%. With `O=C(Nc1ccc(Cl)cc1)NC(c1ccc(Cl)cc1)c1ccc(Cl)cc1`, the Ki on Cannabinoid receptor 1 [1] is 1100 nM (antagonist). For the same compound, in assay [2], the Activity is 24%. The EC50 at Cannabinoid receptor 1 [3] was 1050 nM (inverse agonist). Further, the Emax at Cannabinoid receptor 1 [4] (filed as inverse agonist) is -74%. Take `O=C(Nc1ccccc1)NC(c1ccccc1)c1ccccc1`: in assay [2], the Activity was less than 10%.

For the compound `CCCCCCC(C)(C)c1cc(O)c2c(c1)OC(C)(C)[C@H]1CC=C(CO)C[C@H]21` [DEXANABINOL], the Ki at Cannabinoid receptor 1 [1] is reported as 19 nM (antagonist). For the same compound, on Cannabinoid receptor 1 [3], the half-maximal effective concentration (EC50) is reported as 0.6 nM (inverse agonist). Besides, the Emax at Cannabinoid receptor 1 [4] (filed as agonist) was 200%. Compound `O=C(Nc1ccc(F)cc1)NC(c1ccccc1)c1ccccc1` came in with an Activity in assay [2] of less than 10%. Same read-out and setting: under `COc1ccc(NC(=O)NC(c2ccccc2)c2ccccc2)cc1` stands less than 20%. Regarding `O=C(Nc1ccccc1)NC(c1ccc(Br)cc1)c1ccc(Br)cc1`, on Cannabinoid receptor 1 [1], the Ki was 2900 nM (antagonist). For the same compound, in assay [2], the Activity turned out to be 38%.

In assay [2], `O=C(Nc1ccc(Cl)cc1)NC(c1ccccc1)c1ccccc1` came in with an Activity of less than 20%.

As for `CCCCCCc1ccc(NC(=O)NC(c2ccccc2)c2ccccc2)cc1`, the Activity in assay [2] was 24%.
